In publication PMC2931272 (Antiviral chemistry & chemotherapy, 2009):

Tests used:
[1] = Pharmacokinetics after IV bolus dosing of prodrug; type: in vivo; settings: mice, IV 24.6 mg/kg prodrug
[2] = Kinetics of hydrolysis at pH 7.0; type: physicochemical; settings: phosphate buffer
[3] = Stability of prodrug / conversion to cyclopropavir in mouse whole blood; type: in vitro ADME; settings: for First order rate constant of conversion to cyclopropavir (5) / half live of conversion to cyclopropavir (5): 50 μM
Procedure, shortened: (§1)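 Blood was drawn by cardiac puncture from anaesthetised male Swiss-Webster mice into EDTA(K3) and iced; plasma was spun 10 min at 1100 × G, 4°C. Blood or plasma was spiked from a DMSO stock to a 50 μM final and held at 0°C (ice water) or 37°C. A no-incubation control was processed straight after spiking. Timed aliquots were frozen (blood first spun 2200 × G, 5 min, 4°C). Prodrug and parent were measured by HPLC, UV.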

[4] = Stability of prodrug / conversion to cyclopropavir in mouse plasma; type: in vitro ADME; settings: for First order rate constant of conversion to cyclopropavir (5) / half live of conversion to cyclopropavir (5): 50 μM
Procedure, shortened: as §1

[5] = Visual cytotoxicity in uninfected HFF's used in plaque reduction assays; type: cell-based; settings: human, uninfected human foreskin fibroblasts (HFF)
[6] = Cytotoxicity by neutral red assay in HFF; type: cell-based; settings: human, human foreskin fibroblasts (HFF)
[7] = pH 7.08, 37 °C; cited from earlier work
[8] = analyte prodrug (6), two compartments model

Compound: CC(C)[C@H](N)C(=O)OCC1(CO)C/C1=C/n1cnc2c(=O)[nH]c(N)nc21.Cl (mixture of isomers) [Valcyclopropavir (6), (Z)-9-{[2-Hydroxymethyl-2-(L-valyloxymethyl)cyclopropylidene]methyl}guanine Hydrochloride]
- Rate constant of distribution phase, α [1, 8]: 0.25 min.^−1
- Rate constant of elimination phase, β [1, 8]: 0.00263 min.^−1
- Volume of main compartment, V [1, 8]: 0.0753 L/kg
- AUC ([1]; male, Swiss-Webster, mouse, plasma, iv, 24.6 mg/kg, Area under the curve, AUC, analyte prodrug (6), single compartment first order elimination model): 1020 ng·h/mL
- clearance ([1]; male, Swiss-Webster, mouse, plasma, iv, 24.6 mg/kg, Clearance (Cl), analyte prodrug (6), single compartment first order elimination model): 402 mL/min
- half-life ([1]; male, Swiss-Webster, mouse, plasma, iv, 24.6 mg/kg, Half-life, T1/2, analyte prodrug (6), single compartment first order elimination model): 2.68 h
- half-life at 2.25 mM [2]: 22.5 h
- half-life at 50 μM ([3]; male, Swiss-Webster, mouse, whole blood): 22 h
- First order rate constant of conversion to cyclopropavir (5) ([3]; mouse whole blood, 0°C): 0.0005 min.^−1
- half live of conversion to cyclopropavir (5) ([3]; mouse whole blood, 0°C): 1310 min
- First order rate constant of conversion to cyclopropavir (5) ([3]; mouse whole blood, 37°C): 0.0087 min.^−1
- half live of conversion to cyclopropavir (5) ([3]; mouse whole blood, 37°C): 80 min
- conversion of valcyclopropavir (6) to cyclopropavir (5), no incubation ([3]; mouse whole blood, processed immediately after spiking): 9.0%
- First order rate constant of conversion to cyclopropavir (5) ([4]; 0°C): 0.0010 min.^−1
- half live of conversion to cyclopropavir (5) ([4]; 0°C): 727 min
- First order rate constant of conversion to cyclopropavir (5) ([4]; 37°C): 0.0172 min.^−1
- half live of conversion to cyclopropavir (5) ([4]; 37°C): 40.4 min
- conversion of valcyclopropavir (6) to cyclopropavir (5), no incubation ([4]; processed immediately after spiking): 3.7%
- CC50 [5]: > 100 µM
- CC50 [6]: > 300 µM

Compound: Nc1nc2c(ncn2/C=C2/CC2(CO)CO)c(=O)[nH]1 [Cyclopropavir (5)]
- CC50 [5]: > 100 µM
- CC50 [6]: > 380 µM

Compound: CC(C)[C@H](N)C(=O)OCC(CO)OCn1cnc2c(=O)nc(N)[nH]c21 (stereo partly shown) [valganciclovir (2)]
- half-life of hydrolysis [7]: 11 h

Compound: Nc1nc(O)c2ncn(COC(CO)CO)c2n1 [Ganciclovir, reference compound]
- CC50 [5]: > 100 µM
- CC50 [6]: > 100 µM
